98 compounds from ChEMBL document CHEMBL4513216, “Probing the Open Global Health Chemical Diversity Library for Multistage-Active Starting Points for Next-Generation Antimalarials” (ACS Infect Dis, 2020) can be followed below.

Structures are written as SMILES.

The series in a line: Toxicity liver stage against HepG2, at 10uM. Particulars: human, HepG2-A16-CD81EGFP cells; read-out: INHIBITION
The format is cell-based. On the set-up: test concentration 10 uM, cell line HepG2-A16-CD81EGFP. The gist of the method: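 Uninfected HepG2-A16-CD81EGFP cells, 3 × 10^3 per well, 1536-well, plated on prespotted compound at 10 μM final, parasite-free screening media added to match infected plates; puromycin 10 μM positive, DMSO 0.5% negative; run in parallel with 48 h PbLuc assay at 37 °C, 5% CO2; viability by CellTiter-Glo luminescence, normalized to controls.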
In the case of `Cc1cccc(CC(=O)NS(=O)(=O)c2ccc(F)c(F)c2)c1`, the cytotoxicity at 10 µM is -5.23%.

Consider `CNc1cc(C2CCCN2Cc2ccccc2OCC(=O)O)ccn1` (stereo not drawn), for which the cytotoxicity at 10 µM was -0.645%.

For `O=C(NCc1ccon1)c1c(F)cc(Br)cc1F`, the cytotoxicity at 10 µM amounted to 12.3%.

`O=C(C1CCOCC1)N1CCC2(CC1)CN(c1ccsc1)C(=O)CO2`: the cytotoxicity at 10 µM is -63.4%.

With `CC(C(N)=O)N1CCN(c2ncc(Br)cn2)CC1` (stereo not drawn), the cytotoxicity at 10 µM was determined as 3.23%.

Regarding `Cn1ccnc1CN1CCC2(CC(=O)N(c3cncnc3)C2)C1` (stereo not drawn), the cytotoxicity at 10 µM is -0.799%.

On to `Cc1cnc(C(=O)NCc2ccnc(N(C)C)c2)cn1`, for which the cytotoxicity at 10 µM is -1.07%.

Regarding `O=C(N1CCCC1)N1CCOCC2(C1)CN(c1ccccc1)C(=O)CO2` (stereo not drawn), the cytotoxicity at 10 µM was 4.77%.

For `c1ccc(OCc2n[nH]c3c2CN(CC2CC2)C3)nc1`, the cytotoxicity at 10 µM is 7.49%.

As to `c1ccc(-c2cnn3cc(CN4CCC5(CCO5)CC4)cnc23)cc1`, the cytotoxicity at 10 µM came out at 1.64%.

As for `CC(C)NC(=O)N1CCOC2(CNC2)C1`, the cytotoxicity at 10 µM is -0.479%.

In the case of `CCOCCCNC(=O)c1cc(C)nc(N2CCCC2)n1`, the cytotoxicity at 10 µM amounted to 1.11%.

For the compound `c1ccc2c(N3CCCCC3Cn3cccn3)ncnc2c1` (stereo not drawn), the cytotoxicity at 10 µM was -5.33%.

`CC(C)NC(=O)C1CCC2(CCNCC2)C1` (stereo not drawn): the cytotoxicity at 10 µM came to 7.18%.

In the case of `O=C(c1ccsc1)N1CCN2C[C@H](OCc3cccnc3)C[C@H]2C1`, the cytotoxicity at 10 µM worked out at 0.59%.

On to `CCCS(=O)(=O)N1Cc2ccnn2CC(c2nc(C)no2)C1` (stereo not drawn), for which the cytotoxicity at 10 µM was determined as 5.98%.

As to `Cc1cc(C)n(CCN(C)c2ccc(-c3nc(C4CC4)no3)cn2)n1`, the cytotoxicity at 10 µM stood at 6.08%.

Turning to `CCOC(=O)C1(NCC(=O)Nc2cc(C)ccc2OC)CCCC1`, the cytotoxicity at 10 µM was 6.9%.

Regarding `O=C1COC2(CCN(Cc3cccs3)CC2)CN1c1ccsc1`, the cytotoxicity at 10 µM is -125%.

Regarding `Cc1ccc(C)c(OCCNC(=O)C2CCOC2)c1` (stereo not drawn), the cytotoxicity at 10 µM was -2.73%.

On to `CNC(=O)CN(C)c1cncc(OCC(C)C)n1`, for which the cytotoxicity at 10 µM was determined as 0.137%.

In the case of `CN(C)S(=O)(=O)N1C[C@@H](OCc2cccnc2)[C@H]2OCCC[C@H]21`, the cytotoxicity at 10 µM was found to be 0.74%.

For the compound `Cc1nc(C)n(CCCNC(=O)C(C)n2ccnc2C(C)C)n1` (stereo not drawn), the cytotoxicity at 10 µM was -4.97%.

With `CCN(c1ccsc1C(=O)N1CCC(C)CC1)S(=O)(=O)c1ccccc1`, the cytotoxicity at 10 µM worked out at 14.7%.

`CCC1CN(C)c2ccccc2CN1C(=O)Nc1ccc(C)cc1` (stereo not drawn): the cytotoxicity at 10 µM was found to be 4.01%.

With `CCc1nc(CN(C)CC(=O)N(C)C2CC2)cs1`, the cytotoxicity at 10 µM is -3.54%.

`CCCC(=O)N1CCC(Nc2nc(O)cc(-c3ccsc3)n2)CC1`: the cytotoxicity at 10 µM was 5.46%.

As to `COc1cc(CC2CC(C(N)=O)=NO2)cc2c1OCO2` (stereo not drawn), the cytotoxicity at 10 µM was 5.32%.

Regarding `O=C(NCCO)Nc1ccc(Cl)cc1-n1cccc1`, the cytotoxicity at 10 µM turned out to be 7.82%.

In the case of `N[C@H]1CN(C(=O)CCCc2ccc(F)cc2)C[C@@H]1C1CC1`, the cytotoxicity at 10 µM is -2.45%.

Turning to `O=C1CN(C(=O)C2CCCCC2)CC(O)CN1Cc1ccc(Cl)cc1` (stereo not drawn), the cytotoxicity at 10 µM turned out to be 6.02%.

As to `COCCOc1ncccc1C(=O)N1CCCn2ncnc21`, the cytotoxicity at 10 µM was -2.98%.

`CC(NC(=O)NCCCc1n[nH]c(N)c1C#N)c1cccc(Cl)c1` (stereo not drawn): the cytotoxicity at 10 µM is -4.14%.

In the case of `COC(=O)CCCN(C)C(c1cccnc1)c1ccc(F)cc1F` (stereo not drawn), the cytotoxicity at 10 µM was -0.665%.

With `Cc1nc(CNC2CCc3ncnn3C2)oc1C` (stereo not drawn), the cytotoxicity at 10 µM was -3.86%.

Regarding `c1ccc(N2CCC(OCC3CCCCO3)CC2)nc1` (stereo not drawn), the cytotoxicity at 10 µM was -1.03%.

Regarding `COCC(=O)N1C[C@H]2CC[C@@]3(N=C(c4ccccc4)NC3=O)[C@H]2C1`, the cytotoxicity at 10 µM came out at 3.83%.

Regarding `COc1ccc(S(=O)(=O)C2CCN(C(=O)c3cc(C)cs3)CC2)cc1`, the cytotoxicity at 10 µM came to 3.07%.

Regarding `Cc1ncncc1-c1ccnc(N)n1`, the cytotoxicity at 10 µM is -7.22%.

For `CCNS(=O)(=O)c1ccc(C)c(C(=O)N(CCC#N)Cc2ccco2)c1`, the cytotoxicity at 10 µM came out at 5.44%.

For `COc1ccc(-c2nc(CNC3CCc4nc(C)nn4C3)no2)cc1` (stereo not drawn), the cytotoxicity at 10 µM was -3.42%.

On to `COc1cccc(-c2nnn(C3CCN(CC(F)(F)F)C3=O)n2)c1` (stereo not drawn), for which the cytotoxicity at 10 µM was determined as 3.34%.

As for `CCCSCC(=O)N1CCC2(CC1)CC(c1ccccc1)CN(C)C2` (stereo not drawn), the cytotoxicity at 10 µM is -7.29%.

For `CCC(=O)N1C[C@@H](C(=O)NC)[C@H](c2ccnc(N3CCCC3)n2)C1`, the cytotoxicity at 10 µM is -1.21%.

Consider `CCN(CCO)C[C@@H]1CN(C(=O)c2ccc(C)s2)C[C@@H]1CO`, for which the cytotoxicity at 10 µM was 12.1%.

As to `CCS(=O)(=O)CCNC(=O)c1ccc(-c2ccc(C)cc2)cc1F`, the cytotoxicity at 10 µM is -14.2%.

For `COCc1cc(CNC(=O)c2cccc3c2OCC3)n[nH]1`, the cytotoxicity at 10 µM came to 8.97%.

As to `Cc1c(NCCO)cccc1OC1CCCC1`, the cytotoxicity at 10 µM was found to be 3.1%.

In the case of `CC(C)(C)CNC(=O)c1ccc(C(=O)O)nc1`, the cytotoxicity at 10 µM was 10.4%.

For the compound `COc1ccc(CCNC(=O)C(C)Nc2cccc(C)c2C)cc1` (stereo not drawn), the cytotoxicity at 10 µM is -5.91%.

With `Cc1cc(C2CCC2)nc(N(C)Cc2cnccn2)n1`, the cytotoxicity at 10 µM was -1.86%.

Regarding `O=C(N1CCOCC1)N1CCN(c2ccnc3ccsc23)CC1`, the cytotoxicity at 10 µM was -4.48%.

Consider `COC(C)(C)CNC(=O)N1CCC(n2ccc(C(F)(F)F)n2)CC1`, for which the cytotoxicity at 10 µM was -2.41%.

With `COc1ccc(C2CCCN2C(=O)c2ccnc(NC3CC3)c2)cc1` (stereo not drawn), the cytotoxicity at 10 µM was 3.07%.

On to `Cc1cccnc1N1CC2(CCN(Cc3cccnc3)C2)C1`, for which the cytotoxicity at 10 µM was -8.13%.

Consider `Cc1ccsc1CN(C)Cc1nc2c(cnn2C)c(=O)[nH]1`, for which the cytotoxicity at 10 µM was -0.575%.

In the case of `CC(C)Cc1cc(NC(=O)c2ccccc2F)n(C)n1`, the cytotoxicity at 10 µM is -6.48%.

`CNC(=O)C1CCCN1c1nc(C)c2ccccc2n1` (stereo not drawn): the cytotoxicity at 10 µM stood at 10.4%.

On to `CC(=O)c1c(F)cccc1NCC(O)c1ccc(F)c(F)c1` (stereo not drawn), for which the cytotoxicity at 10 µM came to 13.3%.

Turning to `CC(C)[C@H](N)C(=O)N1CCCC(C2=Nc3ccccc3S(=O)(=O)N2)C1` (stereo partly drawn), the cytotoxicity at 10 µM came to 7.96%.

For the compound `Fc1ccc(N2CCCN(Cc3ccc(-c4cc[nH]n4)o3)CC2)cc1`, the cytotoxicity at 10 µM came out at 0.898%.

Consider `c1cnnc(N2CCCC2CNCc2cnc(N3CCCC3)nc2)c1` (stereo not drawn), for which the cytotoxicity at 10 µM turned out to be 7.96%.

In the case of `CCC1c2ccccc2CCN1CCCS(C)(=O)=O` (stereo not drawn), the cytotoxicity at 10 µM was determined as 1.75%.

`COCC(=O)Nc1ccc(Oc2ccsc2C(=O)O)cc1`: the cytotoxicity at 10 µM was 8.12%.

Take `C[C@@H]1CN(C(=O)c2ccc(C#N)nc2)CC[C@@]1(O)C1CCOCC1`: the cytotoxicity at 10 µM is -11.5%.

Turning to `COC(=O)CN(C(=O)c1ccc(-n2ccnc2)cc1)C1CCCC1`, the cytotoxicity at 10 µM is -7.28%.

With `c1csc(-c2noc(CCCN3CCCC3Cn3cncn3)n2)c1` (stereo not drawn), the cytotoxicity at 10 µM is -24.2%.

Regarding `COC(=O)c1ccc(Cn2cnc(C#N)n2)cc1`, the cytotoxicity at 10 µM is -4.74%.

Regarding `COc1cccc(C(=O)N2CCCC(c3cc(C)[nH]n3)C2)c1OC` (stereo not drawn), the cytotoxicity at 10 µM was -7.4%.

In the case of `CC(C)n1ccnc1CN1CCCN(C(=O)CC2C=CCC2)CC1` (stereo not drawn), the cytotoxicity at 10 µM was 3.08%.

On to `CC1CN(C(=O)c2cccc(OCc3cscn3)c2)CCO1` (stereo not drawn), for which the cytotoxicity at 10 µM is -9.86%.

As to `O=C(c1ccco1)N1CC[C@H]2[C@H]1CCN2CC1CCOCC1`, the cytotoxicity at 10 µM came out at 5.12%.

For `CCn1cncc1Cn1ncc2ccccc2c1=O`, the cytotoxicity at 10 µM was found to be 3.7%.

In the case of `Cc1cc(C)cc(OCCC(=O)N2CCCC(n3cncn3)C2)c1` (stereo not drawn), the cytotoxicity at 10 µM was -3.76%.

For `Cc1nc(C)n(CC2CCCN2CCOc2cccc(F)c2)n1` (stereo not drawn), the cytotoxicity at 10 µM is -0.945%.

Take `CCSCCC(=O)NS(=O)(=O)c1ccc2c(c1)OCCO2`: the cytotoxicity at 10 µM came out at 0.35%.

With `CCc1cnc(C)nc1NCCN1CCCC(C(N)=O)C1` (stereo not drawn), the cytotoxicity at 10 µM was -2.54%.

Consider `Cc1ccc(C2CCCN2S(=O)(=O)N(C)Cc2nccn2C)o1` (stereo not drawn), for which the cytotoxicity at 10 µM was -0.787%.

Consider `Cc1nn(C)cc1C(C)Nc1ncc(C(N)=O)cc1Cl` (stereo not drawn), for which the cytotoxicity at 10 µM was found to be 3.68%.

For the compound `CN(C(=O)CCc1cccs1)C1CCCN(C2Cc3ccccc3C2)C1` (stereo not drawn), the cytotoxicity at 10 µM was -4.49%.

For the compound `COc1ccc2cc(NC(=O)CCNc3nc(C)cc(C)n3)cnc2c1`, the cytotoxicity at 10 µM is -48.9%.

As to `Cc1nc(CNC2CC(=O)N(CCc3cccc(Cl)c3)C2)c[nH]1` (stereo not drawn), the cytotoxicity at 10 µM was -133%.

Take `COCC(=O)Nc1cc(S(=O)(=O)C(F)(F)F)ccc1OC`: the cytotoxicity at 10 µM stood at 17.3%.

As for `CC(NC(=O)N1CCSC(C)(C)C1)c1noc(-c2ccccc2)n1` (stereo not drawn), the cytotoxicity at 10 µM is -22.3%.

Turning to `CCn1cnnc1CCNC(=O)c1ccc(Br)cc1F`, the cytotoxicity at 10 µM is -29.7%.

Regarding `O=C(NCC1(O)CCSC1)c1ccn(-c2ccccc2F)n1` (stereo not drawn), the cytotoxicity at 10 µM turned out to be 2.88%.

For `CS(=O)(=O)NC1CCN(Cc2coc(-c3ccc(Cl)cc3)n2)CC1`, the cytotoxicity at 10 µM was -41.9%.

Regarding `Cc1nc(CN2CCCC(N(C)Cc3cnn(C)c3)C2)no1` (stereo not drawn), the cytotoxicity at 10 µM is -7.72%.

For `Cn1cc(CNC2CC3(CCN(CC4CC4)CC3)c3ccccc32)cn1` (stereo not drawn), the cytotoxicity at 10 µM is -8.22%.

For `Cc1ccc(-c2cnnc(NCC3CCOCC3)n2)o1`, the cytotoxicity at 10 µM was -3.64%.

Turning to `CC(C)c1nn(C)c(N(C)C)c1CNCc1ccnn1C`, the cytotoxicity at 10 µM turned out to be 0.926%.

With `CC(=O)c1ccc(C(=O)Nc2ccnc(N(C)C)n2)cc1`, the cytotoxicity at 10 µM was found to be 2.49%.

`O=c1cc(Cn2ccnc2)nc2n1CCCN(Cc1ccncc1)C2`: the cytotoxicity at 10 µM was -0.559%.

In the case of `COC(=O)C(NC(=O)c1cc(F)cc(F)c1)c1cccnc1` (stereo not drawn), the cytotoxicity at 10 µM was -39.1%.

Take `Cc1nnc(Nc2cccc(C3CCN(CCO)CC3)n2)s1`: the cytotoxicity at 10 µM was 2.37%.

Regarding `Cc1n[nH]c(C)c1-c1c(C#N)c(N)nc2c1CCc1[nH]ccc1-2`, the cytotoxicity at 10 µM worked out at 2.83%.

Take `Cc1oncc1C(=O)N1CCc2ncnc(-c3cnn(C)c3)c2CC1`: the cytotoxicity at 10 µM was determined as 7.07%.

On to `Cc1cnc(CN2CCCC2c2noc(C3CC3)n2)cn1` (stereo not drawn), for which the cytotoxicity at 10 µM was -13.5%.
